Here are results for 13 compounds from paper PMC8395693 (JACS Au, 2021).

Read-outs that look alike come from different tables or passages of the source. Where only a bound is given, the exact number is not on record here.

Data set [1] deals with MDA-MB-231. The data set can be described thus: Cell viability. Format: cell-based. The settings on record: read-out: IC50 value. The method, boiled down:
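Test compounds were added from stock solutions so that the final DMSO was <1%, and MDA-MB-231 cells were incubated with them for 72 h. Viability was read after exposure and IC50 derived. Data are mean ± s.e.m., n = 3.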

Data set [2] deals with MDA-MB-231. The data set can be described thus: Transmission electron microscopy of mitochondrial morphology. The conditions noted are these: AuTri-9 10 µM, 1 h. Type of data set: cell-based. The method, boiled down:
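MDA-MB-231 cells were exposed to the test compound for 1 h. Vehicle wells received 1% DMSO. Reference inducers were run alongside: staurosporine (apoptosis), hydrogen peroxide (necrosis), rapamycin (autophagy) and erastin (ferroptosis). Mitochondria were imaged by TEM. Maximal cristae width was measured in 10 randomly chosen cells on randomly chosen mitochondria, with up to 3 cristae per mitochondrion and 100 cristae per cell, given as mean ± s.e.m.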

The conditions of data set [3]: based on gold; cited from earlier work.
Setting [4] is: MDA-MB-231, MTT assay, 72 h, mean ± s.e.m., n = 3.

As usually defined, the IC50 is the concentration that gives 50% inhibition.

For the compound `[Au+].[F][Sb-]([F])([F])([F])([F])[F].c1ccc([As](c2ccccc2)c2ccccc2)cc1.c1cnc2c(c1)ccc1cccnc12` [AuTri-4], in the data set with MDA-MB-231 [1] (setting [4]), the IC50 was found to be 3.98 ± 0.359 µM.

`OO` [H2O2, hydrogen peroxide]: the “morphological changes in mitochondria (TEM)” value (from here on “morphological changes”) with MDA-MB-231 [2] is reported as “mitochondrial structure remains intact”.

For `c1ccc(-c2ccccn2)nc1` [bipyridine], the IC50 in the data set on MDA-MB-231 [1] (setting [4]) was 17.5 ± 0.354 µM.

Take `CN[C@@H]1C[C@H]2O[C@@](C)([C@@H]1OC)n1c3ccccc3c3c4c(c5c6ccccc6n2c5c31)C(=O)NC4` [staurosporine]: the “morphological changes” value in the data set on MDA-MB-231 [2] is “no distinct morphological changes to mitochondria”.

`[Au+].[F][Sb-]([F])([F])([F])([F])[F].c1ccc(-c2ccccn2)nc1.c1ccc(P(c2ccccc2)c2ccccc2)cc1` [AuTri-3]: in the data set on MDA-MB-231 [1] (setting [4]), the IC50 was determined as 6.56 ± 0.354 µM.

As to `CCOc1ccccc1-n1c(C(C)N2CCN(C(=O)COc3ccc(Cl)cc3)CC2)nc2ccccc2c1=O` (centres unmarked) [erastin], in the data set with MDA-MB-231 [2], the “morphological changes” value is reported as “mitochondrial shrinkage”.

As for `CO[C@H]1C[C@@H]2CC[C@@H](C)[C@@](O)(O2)C(=O)C(=O)N2CCCC[C@H]2C(=O)O[C@H]([C@H](C)C[C@@H]2CC[C@@H](O)[C@H](OC)C2)CC(=O)[C@H](C)/C=C(\C)[C@@H](O)[C@@H](OC)C(=O)[C@H](C)C[C@H](C)/C=C/C=C/C=C/1C` [rapamycin], in the data set on MDA-MB-231 [2], the “morphological changes” value is recorded as “no distinct morphological changes to mitochondria”.

As for `Cc1ccnc2c1ccc1c(C)ccnc12` [4,7-dimethylphenanthroline], the IC50 in the data set with MDA-MB-231 [1] (Homo sapiens, MDA-MB-231, 72 h) was determined as 14.1 ± 2.58 µM.

Consider `c1cnc2c(c1)ccc1cccnc12` [1,10-phenantrholine], for which, in the data set with MDA-MB-231 [1] (Homo sapiens, MDA-MB-231, 72 h), the IC50 came out at 7.21 ± 1.68 µM.

With `c1ccc(-c2ccnc3c2ccc2c(-c4ccccc4)ccnc23)cc1` [bathophenanthroline], the IC50 with MDA-MB-231 [1] (setting [4]) is 7.48 ± 1.64 µM.

As to `[F][Sb-]([F])([F])([F])([F])[F].[Na+]` [NaSbF6], the IC50 with MDA-MB-231 [1] (setting [4]) was above 50 µM.

With `CC(=O)OC[C@H]1O[C@@H]([S-])[C@H](OC(C)=O)[C@@H](OC(C)=O)[C@@H]1OC(C)=O.CCP(CC)CC.[Au+]` [auranofin], the “MTD (maximum tolerated dose)” value in data set [3] is 12 mg/kg. For the same compound, the IC50 in the data set on MDA-MB-231 [1] (setting [4]) is 1.31 ± 0.15 µM.

With `N.N.[Cl][Pt][Cl]` [cisplatin], the IC50 in the data set on MDA-MB-231 [1] (setting [4]) is 34.6 ± 0.783 µM.
